ChEMBL document CHEMBL1135994, “Potent, novel in vitro inhibitors of the Pseudomonas aeruginosa deacetylase LpxC” (J Med Chem, 2002)

target: T1, UDP-3-O-acyl-N-acetylglucosamine deacetylase (Pseudomonas aeruginosa (strain ATCC 15692 / PAO1 / 1C / PRS 101 / LMG12228), UniProt P47205); test: Inhibition of Pseudomonas aeruginosa UDP-3-O-acyl-N-acetylglucosamine Deacetylase (LpxC) in vitro.
T1 sequence (P47205 whole entry): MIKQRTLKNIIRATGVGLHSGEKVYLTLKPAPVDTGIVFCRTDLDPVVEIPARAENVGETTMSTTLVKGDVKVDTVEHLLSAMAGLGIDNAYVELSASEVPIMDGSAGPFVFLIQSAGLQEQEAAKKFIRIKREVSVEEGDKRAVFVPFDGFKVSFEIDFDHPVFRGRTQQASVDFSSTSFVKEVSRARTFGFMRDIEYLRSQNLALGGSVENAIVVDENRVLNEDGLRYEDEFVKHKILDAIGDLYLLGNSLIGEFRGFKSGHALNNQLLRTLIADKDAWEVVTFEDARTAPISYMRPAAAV
Procedure, shortened: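 Purified recombinant P. aeruginosa LpxC (IPTG-induced, zinc-reconstituted) at 2 nM incubated with 150 nM [3H-acetyl]-UDP-3-O-(R-3-hydroxydecanoyl)-GlcNAc for 90 min at room temperature (22 °C). Buffer is sodium phosphate pH 7.5 with 1 mg/mL BSA. Stopped with activated charcoal suspension. Released [3H]-acetate in the clarified supernatant counted by scintillation. 5 mM EDTA controls define nonspecific tritium release. IC50 determined.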

Question: For `Cc1c(C2=NC(C(=O)NO)CO2)cnn1-c1ccccc1` (stereo not drawn), which IC50 is on record?
Answer: > 30 µM

Question: `O=C(NO)C1COC(c2ccccc2OC(F)(F)F)=N1` (stereo not drawn) was tested. Which IC50 did it give?
Answer: > 10 µM

Question: `O=C(NO)C1CCOC(c2ccc(F)c(C(F)(F)F)c2)=N1` (stereo not drawn) was tested. Which IC50 did it give?
Answer: 21.2 µM

Question: For `Cc1cc(C2=NC(C(=O)NO)CO2)ccc1F` (stereo not drawn), which IC50 is on record?
Answer: 1.2 µM

Question: With `O=C(NO)C1COC(c2ccc(F)c(Br)c2)=N1` (stereo not drawn) as the molecule, how does the IC50 read?
Answer: 4.9 µM

Question: With `O=C(NO)C1COC(c2cccc(C(F)(F)F)c2)=N1` (stereo not drawn) as the molecule, how does the IC50 read?
Answer: 2.5 µM

Question: For `CCCc1cc(C(=O)NC(CO)C(=O)NO)cc(OC(F)(F)F)c1OC` (stereo not drawn), which IC50 is on record?
Answer: > 50 µM

Question: `C=CCOc1ccc(C(=O)NC(CO)C(=O)NO)cc1OC(F)(F)F` (stereo not drawn) was tested. Which IC50 did it give?
Answer: 7.5 µM

Question: `COc1c(F)cc(C2=NC(C(=O)NO)CO2)cc1Br` (stereo not drawn) was tested. Which IC50 did it give?
Answer: 9 µM

Question: `O=C(NO)C1COC(c2ccc(COc3cccc([N+](=O)[O-])c3)cc2)=N1` (stereo not drawn) was tested. Which IC50 did it give?
Answer: 0.56 µM

Question: For `O=C(NO)C1COC(c2ccc(OCc3cccc(C(F)(F)F)c3)c(F)c2)=N1` (stereo not drawn), which IC50 is on record?
Answer: 0.84 µM

Question: How did the IC50 turn out when `O=C(NO)C1COC(c2ccc(OCc3cccc(F)c3)c(OC(F)(F)F)c2)=N1` (stereo not drawn) was run?
Answer: 0.25 µM

Question: With `O=C(NO)C1CCOC(c2cc3cc(F)ccc3[nH]2)=N1` (stereo not drawn) as the molecule, how does the IC50 read?
Answer: 31.2 µM

Question: With `C=CCOc1ccc(C2=NC(C(=O)NO)CO2)cc1F` (stereo not drawn) as the molecule, how does the IC50 read?
Answer: 1.4 µM

Question: With `O=C(NO)C1COC(c2cnn(-c3ccccc3)c2C(F)(F)F)=N1` (stereo not drawn) as the molecule, how does the IC50 read?
Answer: > 30 µM

Question: For `O=C(NO)C1COC(c2cc3cc(F)ccc3[nH]2)=N1` (stereo not drawn), which IC50 is on record?
Answer: 1.6 µM

Question: `O=C(NO)C1COC(c2cccc(OC(F)(F)F)c2)=N1` (stereo not drawn) was tested. Which IC50 did it give?
Answer: 6 µM

Question: How did the IC50 turn out when `O=C(NO)C1CSC(c2ccc(OC(F)(F)F)cc2)=N1` (stereo not drawn) was run?
Answer: 21.7 µM

Question: `C=CCCOc1ccc(C(=O)NC(CO)C(=O)NO)cc1` (stereo not drawn) was tested. Which IC50 did it give?
Answer: 3.9 µM

Question: With `CCCc1cc(C2=NC(C(=O)NO)CS2)cc(OC(F)(F)F)c1OC` (stereo not drawn) as the molecule, how does the IC50 read?
Answer: 17.8 µM

Question: `O=C(NC(CO)C(=O)NO)c1n[nH]c2ccccc12` (stereo not drawn) was tested. Which IC50 did it give?
Answer: 13 µM

Question: `Cc1c(C2=NC(C(=O)NO)CS2)cnn1-c1ccccc1` (stereo not drawn) was tested. Which IC50 did it give?
Answer: > 60 µM

Question: With `C=CCc1c(C)c(C2=NC(C(=O)NO)CO2)cc(F)c1OC` (stereo not drawn) as the molecule, how does the IC50 read?
Answer: 3.3 µM

Question: With `C=CCOc1ccc(C2=NC(C(=O)NO)CO2)cc1C(F)(F)F` (stereo not drawn) as the molecule, how does the IC50 read?
Answer: 2.2 µM

Question: Which IC50 does the source give for `O=C(NO)C1COC(c2ccc(OCc3ccccc3C(F)(F)F)c(F)c2)=N1` (stereo not drawn) here?
Answer: 9.6 µM

Question: With `O=C(NO)C1COC(c2ccc(F)c(C(F)(F)F)c2)=N1` (stereo not drawn) as the molecule, how does the IC50 read?
Answer: 1.3 µM

Question: `O=C(NO)C1COC(c2ccc(C(F)(F)F)nc2)=N1` (stereo not drawn) was tested. Which IC50 did it give?
Answer: 10 µM

Question: For `CCCc1cc(C2=NC(C(=O)NO)CO2)ccc1F` (stereo not drawn), which IC50 is on record?
Answer: 0.96 µM

Question: With `CN(C)c1ccc(C2=NC(C(=O)NO)CO2)cc1` (stereo not drawn) as the molecule, how does the IC50 read?
Answer: 4.9 µM

Question: For `Cc1ccc(C2=NC(C(=O)NO)CCO2)cc1` (stereo not drawn), which IC50 is on record?
Answer: > 50 µM

Question: Which IC50 does the source give for `O=C(NO)C1COC(c2[nH]c3ccc(F)cc3c2Cl)=N1` (stereo not drawn) here?
Answer: 0.3 µM

Question: `O=C(NO)C1COC(c2ccc(C(F)(F)F)cc2)=N1` (stereo not drawn) was tested. Which IC50 did it give?
Answer: 7.8 µM

Question: With `CCCc1cc(C2=NC(C(=O)NO)CO2)cc(OC(F)(F)F)c1OC` (stereo not drawn) as the molecule, how does the IC50 read?
Answer: 0.5 µM

Question: `CCCCn1nc2ccccc2c1C1=NC(C(=O)NO)CO1` (stereo not drawn) was tested. Which IC50 did it give?
Answer: 12 µM

Question: For `O=C(NO)C1COC(c2ccc(F)cc2)=N1` (stereo not drawn), which IC50 is on record?
Answer: 6 µM

Question: How did the IC50 turn out when `CCCCc1ccc(C2=NC(C(=O)NO)CO2)cc1` (stereo not drawn) was run?
Answer: 7.3 µM

Question: `CC(=O)Nc1ccc(C2=NC(C(=O)NO)CO2)cc1` (stereo not drawn) was tested. Which IC50 did it give?
Answer: > 30 µM

Question: How did the IC50 turn out when `CCCCCCCOc1ccc(C2=NC(C(=O)NO)CO2)cc1` (stereo not drawn) was run?
Answer: > 30 µM

Question: Which IC50 does the source give for `O=C(NO)C1COC(c2ccc(OC(F)(F)F)cc2)=N1` (stereo not drawn) here?
Answer: 5 µM

Question: For `C=CCOc1ccc(C2=NC(C(=O)NO)CO2)cc1OC(F)(F)F` (stereo not drawn), which IC50 is on record?
Answer: 0.12 µM

Question: For `C=CCCOc1ccc(C2=NC(C(=O)NO)CO2)cc1` (stereo not drawn), which IC50 is on record?
Answer: 5.6 µM

Question: `CC(C)=CCOc1ccc(C2=NC(C(=O)NO)CO2)cc1OC(F)(F)F` (stereo not drawn) was tested. Which IC50 did it give?
Answer: 0.19 µM

Question: For `CCOc1cc(C(=O)NC(CO)C(=O)NO)ccc1F` (stereo not drawn), which IC50 is on record?
Answer: 46 µM

Question: For `Cc1ccc(C2=NC(C(=O)NO)CS2)cc1` (stereo not drawn), which IC50 is on record?
Answer: 38.5 µM

Question: `C=CCCOc1ccc(C2=NC(C(=O)NO)CO2)cc1OC(F)(F)F` (stereo not drawn) was tested. Which IC50 did it give?
Answer: 0.35 µM

Question: With `O=C(NO)C1COC(c2ccc(OCc3cccc([N+](=O)[O-])c3)cc2)=N1` (stereo not drawn) as the molecule, how does the IC50 read?
Answer: 1 µM

Question: Which IC50 does the source give for `O=C(NO)C1COC(c2ccc([N+](=O)[O-])cc2)=N1` (stereo not drawn) here?
Answer: 5.4 µM

Question: Which IC50 does the source give for `C=CCCOc1ccc(C2=NC(C(=O)NO)CS2)cc1` (stereo not drawn) here?
Answer: 58.7 µM

Question: How did the IC50 turn out when `O=C(NO)C1COC(c2ccc(I)cc2)=N1` (stereo not drawn) was run?
Answer: 5.5 µM

Question: Which IC50 does the source give for `COc1ccc(C2=NC(C(=O)NO)CO2)cc1OC(F)(F)F` (stereo not drawn) here?
Answer: 0.16 µM

Question: `O=C(NO)C1COC(c2ccc(O)cc2)=N1` (stereo not drawn) was tested. Which IC50 did it give?
Answer: > 30 µM

Question: Which IC50 does the source give for `Cc1ccc(C2=NC(C(=O)NO)CO2)cc1` (stereo not drawn) here?
Answer: 20 µM

Question: With `CCCc1ccc(-c2ccc(C3=NC(C(=O)NO)CO3)cc2)cc1` (stereo not drawn) as the molecule, how does the IC50 read?
Answer: 0.28 µM

Question: How did the IC50 turn out when `O=C(NO)C1COC(c2[nH]nc3ccccc23)=N1` (stereo not drawn) was run?
Answer: 5.5 µM

Question: `CC(=O)c1ccc(C2=NC(C(=O)NO)CO2)cc1` (stereo not drawn) was tested. Which IC50 did it give?
Answer: 18 µM

Question: With `CCCCn1nc(C2=NC(C(=O)NO)CO2)c2ccccc21` (stereo not drawn) as the molecule, how does the IC50 read?
Answer: 10 µM

Question: `Cc1ccc(C(=O)NC(CO)C(=O)NO)cc1` (stereo not drawn) was tested. Which IC50 did it give?
Answer: > 50 µM

Question: For `O=C(NO)C1COC(c2cc(F)cc(C(F)(F)F)c2)=N1` (stereo not drawn), which IC50 is on record?
Answer: 25 µM

Question: `O=C(NO)C1CSC(c2ccc(F)cc2)=N1` (stereo not drawn) was tested. Which IC50 did it give?
Answer: 62.5 µM

Question: `CCOc1cc(C2=NC(C(=O)NO)CO2)ccc1F` (stereo not drawn) was tested. Which IC50 did it give?
Answer: 1 µM

Question: Which IC50 does the source give for `O=C(NC(CO)C(=O)NO)c1ccc(F)cc1` (stereo not drawn) here?
Answer: > 50 µM

Question: With `O=C(NO)C1COC(c2ccc(Br)cc2)=N1` (stereo not drawn) as the molecule, how does the IC50 read?
Answer: 2.7 µM

Question: Which IC50 does the source give for `O=C(NO)C1COC(c2ccc(OC(F)(F)F)c(Cl)c2)=N1` (stereo not drawn) here?
Answer: 30 µM
